FN deposition inh – fibronectin deposition inhibition. actives 0.086% (n = 350,000). AH1F fibroblasts, Alexa488-fibronectin deposition fluorescence, overnight. AID 743247. inhibition, % at 12.6 µM;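 active = mean inhibition across replicates of 30% or more, regardless of how many single replicates reach that level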;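 note: positive control wells lacked labelled fibronectin entirely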
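Material: AH1F fibroblast monolayer depositing Alexa488-labelled fibronectin into matrix / Amount: 10000 AH1F cells per well / Signal: fluorescence 485/525 nm / Medium: DMEM, 2% serum / Compound: single dose, pinned / Incubation: 1 h cell adhesion before compound, then overnight fibronectin incubation / Reagent: Alexa488-FN, 24 nM final / Read-out: inhibition of fibronectin deposition signal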
GC-A act – GC-A (human) enzyme activation; actives 0.14% (n = 370,000); activation, % at 10 µM; HEK293 GC-A cells, cGMP TR-FRET, EC30 ANP; 0% at EC30 ANP, 100% saturating ANP; P16066; in the data active = activation above about 40%
CaV13 FRET inh – Primary screen for inhibitors of IQ motif and Ca2+-dependent inactivation inhibitor domain binding in CACNA1D, Förster resonance energy transfer in living cells, … | HEK cells, CFP/YFP FRET ICDI-IQ, plate reader, 10 min; percent FRET-ratio fall versus neutral wells | inhibition, % at 12.3 µM | actives 0.098% (n = 340,000) | AID 743397;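 active = mean replicate inhibition of at least 30% and at least 1% of replicates passing that level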;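 note: 0% = median of the neutral control wells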
NPR2 activator – GC-B (human) receptor activation. actives 0.11% (n = 370,000). P20594. activation, % at 10 µM. AID 1920062. HEK293-GC-B cells, CNP EC30, cGMP TR-FRET; 0% at EC30 CNP, 100% saturating CNP;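 active = activation at 10 µM reaching about 35% in either raw or pattern-adjusted values, limit read from the data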
Casp6 inh – caspase-6 (human) enzyme inhibition; P55212; purified caspase-6, Z-VEID-R110 cleavage fluorescence; inhibition, % at 12.5 µM; actives 0.53% (n = 350,000);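 active = mean inhibition across replicates at least about 35%, with every replicate also reaching that limit, limit read from the data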;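 note: 0% = median of neutral control wells and 100% = no fluorescence left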
NSD2 inh – blocks human histone methyltransferase NSD2; inhibition, % at 12.5 µM; O96028; NSD2 peptide methylation, AlphaScreen, 120 min; AID 743445; actives 0.54% (n = 310,000); in the data active = inhibition above about 50%
AlphaScreen art – counter-screen for NSD2 inhibitors: AlphaScreen artifacts. shares compounds with NSD2 inh. AlphaScreen artifact counterscreen, preloaded methylated H4 peptide. AC35, µM (titrated, usually from 10 µM), for inactives: at the highest dose activity change, negative = signal loss. actives 9.4% (n = 1,500). AID 1053174; call rule not given here
* marks the source's active call; other numbers are inactive results; x = no result given. Most compounds without a hit are left out; they make up all but 0.99% or so of the library.

SMILES	FN deposition inh	GC-A act	CaV13 FRET inh	NPR2 activator	Casp6 inh	NSD2 inh	AlphaScreen art
Cc1ccc(-n2c(C)c(C)c3c(N)ncnc32)cc1	-5	-27	-3	-15	0	67*	-7%
Cn1ncc(Cl)c1C(=O)Nc1cc(C(F)(F)F)ccc1F	-2	-3	-6	2	x	127*	1%
CC(C)NC(=O)Nc1ccc2c(c1)C(=O)N([C@H](C)CO)C[C@@H](C)[C@H](CN(C)C(=O)NC1CCCCC1)OCCCC[C@@H](C)O2	x	x	x	x	7	x	x
CC1CC(C)CN(C(=O)C2CCN(S(=O)(=O)c3cccs3)CC2)C1 (stereo unspecified)	-1	-1	-3	-4	0	50*	-2%
Cc1cccc(NC(=O)CCN2CCCCC2)c1	-1	-1	-20	3	-2	66*	-5%
O=C(Nc1ccc(C(F)(F)F)cc1)N[C@H]1CC[C@@H](CC(=O)N2CCCCC2)O[C@H]1CO	-8	x	x	x	x	x	x
Cc1ccc(C)c(S(=O)(=O)ON2C(=O)c3ccccc3C2=O)c1	x	16	-8	4	0	0	x
NS(=O)(=O)c1ccc(N=Nc2c(O)c(C(=O)O)cc3ccccc23)cc1	x	-5	-4	-7	9	16	x
CCC(=O)N1CCN(c2ccc(Cl)cc2NC(=O)c2ccc(Br)o2)CC1	-4	-7	-4	-4	x	119*	-8%
CC(=O)c1ccc(NC(=S)Nc2cccc3cnccc23)cc1	x	-5	-6	-6	0	81*	-8%
CC(=O)Nc1ccc(S(=O)(=O)NC2=C(N3CCN(Cc4ccccc4)CC3)C(=O)c3ccccc3C2=O)cc1	-2	-3	-6	1	30	24	x
CCOC(=O)C(CCCP(=O)(c1ccccc1)c1ccccc1)(NC(C)=O)C(=O)OCC	0	3	-17	3	-1	60*	-5%
CN1CCN(C(=O)C[C@@H]2C[C@H]3c4cc(NC(=O)CC5CC5)ccc4O[C@H]3[C@H](CO)O2)CC1	5	x	x	x	0	x	x
CCOc1ccc(NC(=O)CN(c2cccc(C(F)(F)F)c2)S(C)(=O)=O)cc1	9	-1	-4	5	x	113*	0%
Cc1ccc(/C=N/N2CCN(c3ccccc3)CC2)cc1	x	5	-6	3	9	-1	x
COC(=O)COc1ccc(S(=O)(=O)NCC2CCCO2)cc1Cl (stereo unspecified)	11	-1	-5	2	x	51*	1%
C[N+](C)(C)CCC(=O)N1C/C(=C/c2ccccc2)C(=O)/C(=C\c2ccccc2)C1	13	1	-4	5	-4	50*	-4%
CCN1CCCCC(=N/O)/C(=N/O)CCCC1	6	0	-7	0	0	71*	4%
Cn1c(COc2ccc(Cl)cc2)nnc1SCC(=O)NC1CCCCC1	4	3	-3	1	x	51*	1%
O=C(/C=C/c1ccc(O)c(O)c1)OC1C(O)CC(OC(=O)/C=C/c2ccc(O)c(O)c2)(C(=O)O)CC1O (stereo unspecified)	6	-1	-5	2	3	66*	-11%
COCCN1CC(=O)N2C(c3cccc(C)c3)c3[nH]c4ccccc4c3C[C@H]2C1=O (stereo partly specified)	19	11	-21	17	3	52*	-7%
C[C@@H]1CN([C@H](C)CO)C(=O)c2cc(NS(=O)(=O)c3ccccc3)ccc2O[C@@H](C)CCCCO[C@@H]1CN(C)Cc1ccc(C(=O)O)cc1	0	x	x	x	x	x	x
Cc1ccc(C)c(NC(=S)Nc2cccc3cnccc23)c1	2	-15	-2	2	20	98*	-6%
Cc1ccc(S(=O)(=O)NCC[C@H]2CC[C@@H](NC(=O)c3ccccn3)[C@@H](CO)O2)cc1	x	x	x	x	3	x	x
Cc1ccnc(-n2c(CCN3C(=O)c4ccccc4C3=O)nc3ccccc3c2=O)c1	0	5	-5	3	x	52*	-1%
SMILES	FN deposition inh	GC-A act	CaV13 FRET inh	NPR2 activator	Casp6 inh	NSD2 inh	AlphaScreen art
CC12C(=O)N(c3nccs3)C(=O)C1(C)C1CCC2O1 (stereo unspecified)	12	0	-11	3	0	15	x
CCN(CC)CCCN(Cc1cc2ccc(C)c(C)c2[nH]c1=O)C(=O)NC1CCCCC1	-4	3	-4	0	x	63*	-7%
COc1ccc(NC(=O)CCCNC(=O)c2ccc(Cl)cc2)cc1OC	0	-5	-17	0	-3	12	x
O=C1C=CC(=O)c2c(O)c(N3CCN(CCOCCO)CC3)c(Br)c(O)c21	2	0	-3	-9	97*	81*	-8%
Cc1nc2ccc(S(=O)(=O)Nc3cccc(-c4nc5cccnc5s4)c3)cc2s1	-4	2	-5	-5	0	x	x
O=c1c2ccccc2ncn1Cc1ccc(Cl)c(Cl)c1	6	-7	-21	-2	-1	-1	x
O=C(C[C@@H]1C=C[C@@H](NC(=O)C2CCC2)[C@H](CO)O1)NCCCN1CCOCC1	7	x	x	x	-11	x	x
CC1(CC(=O)N/N=C/c2cc([N+](=O)[O-])c(O)cc2O)OCCO1	-1	2	0	3	69*	60*	0%
CCNC(=O)[C@H]1[C@H](CO)[C@H]2Cn3c(ccc(-c4ccccc4F)c3=O)[C@H]2N1C	x	x	x	x	-3	x	x
CNCCCC12CCC(c3ccccc31)c1ccccc12	-6	-14	-6	-8	-1	84*	1%
COc1ccc(OC)c(C(=O)Nc2c(O)ccc3ccccc23)c1	0	1	-18	0	1	52*	2%
O=c1c(N2CCOCC2)coc2ccccc12	x	0	0	4	-3	1	x
CCN1CCN(CC(=O)n2c3c(c4ccccc42)CC(C)CC3)CC1 (stereo unspecified)	x	1	x	1	x	16	x
CCCCn1c(N)c(N(CCC(C)C)C(=O)COC(=O)c2ccc([N+](=O)[O-])s2)c(=O)[nH]c1=O	-2	-6	-10	-1	95*	53*	-5%
COc1ccc(C2/C(=C(\O)c3cccc(OC)c3)C(=O)C(=O)N2c2ccccn2)cc1 (stereo unspecified)	-1	0	-4	-5	24	116*	-1%
CC(=O)c1cc(O)c2ccccc2c1O	9	5	-18	-1	38*	79*	-5%
COc1ccc(S(=O)(=O)Nc2ccc3c(c2)C(=O)N([C@@H](C)CO)C[C@H](C)[C@H](CN(C)C(=O)Nc2ccccc2)OCCCC[C@H](C)O3)cc1	0	x	x	x	x	x	x
O=C1ON=C(c2ccccc2)/C1=C/c1ccc(O)cc1	-4	35	-4	11	8	63*	-3%
Cc1ccc(C(=O)OCc2nc3ccsc3c(=O)[nH]2)o1	-13	1	-2	0	7	3	x
COc1cc(/C=N/N2CCN(C3c4ccccc4-c4ccccc43)CC2)cc(OC)c1O	6	-3	-5	-1	x	0	x
